Test results: PMC8649585 (Neoplasia (New York, N.Y.), 2021)
Where two headings read alike, the source gives them in different places. Blank lines part the entries; values can stand above or below the molecule they belong to.

How the values were obtained:
FGFR1 WT = FGFR1 WT (Homo sapiens, UniProt P11362); assay: Radiometric biochemical kinase assay; details: ATP 10 µM
FGFR1 V561M = FGFR1 V561M (Homo sapiens, UniProt P11362, V561M); assay: Radiometric biochemical kinase assay; details: ATP 10 µM
FGFR2 WT = FGFR2 WT (Homo sapiens, UniProt P21802); assay: Radiometric biochemical kinase assay; details: ATP 10 µM
FGFR2 N549H = FGFR2 N549H (Homo sapiens, UniProt P21802, N549H); assay: Radiometric biochemical kinase assay; details: ATP 10 µM
FGFR4 WT = FGFR4 WT (Homo sapiens, UniProt P22455); assay: Radiometric biochemical kinase assay
AN3-CA cells = assay: Cell proliferation assay; assay type: cell-based; details: 72 h
KMS-11 cells = assay: Cell proliferation assay; assay type: cell-based
J82 cells = assay: Cell proliferation assay; assay type: cell-based
HEP3B cells [1] = assay: Cell proliferation assay; assay type: cell-based, human; details: 72 h
Summary of the method: (§1)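 Seeding was 5 × 10^3 cells per well in 96-well plates: HEP3B in DMEM, HUH7 and HEPG2 in RPMI1640, all with 10% FBS at 37 °C under 5% CO2. Cells received 10 doses of test compound in 3-fold serial dilution for 72 h. Viability was read by CellTiter-Glo luminescence.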

HUH7 cells [2] = assay: Cell proliferation assay; assay type: cell-based, human
Summary of the method: as §1

HEPG2 cells = assay: Cell proliferation assay; assay type: cell-based, human; details: FGFR4 overexpression, HCC
Summary of the method: as §1

MDA-MB-453 cells = assay: Cell proliferation assay; assay type: cell-based
Summary of the method: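 MDA-MB-453 cells (DMEM, 10% FBS, 37 °C, 5% CO2) were plated at 5 × 10^3 per well in 96-well plates. Test compound was added at 10 doses in 3-fold serial dilution for 72 h. Viability was read by CellTiter-Glo luminescence, and GI50 was derived from the dose-response curves.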

SK-HEP1 cells [3] = assay: Soft agar anchorage-independent growth assay; assay type: cell-based; details: 5 µM, 3 weeks
Summary of the method: (§2)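 The base layer was 0.5% agar in DMEM in 6-well plates. Cells were suspended in 2× DMEM with 0.7% agar (0.35% agar per legend) at 5 × 10^3 cells per well and overlaid with medium containing test compound. Plates were incubated for 3 weeks at 37 °C under 5% CO2. Colonies were stained with iodonitrotetrazolium chloride in PBS and imaged.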

HUH7 cells [4] = assay: Soft agar anchorage-independent growth assay; assay type: cell-based, human; details: GNF-7 0.1 or 0.5 µM, SIJ1263 0.01 or 0.05 µM, 3 weeks
Summary of the method: as §2

HEP3B cells [5] = assay: Soft agar anchorage-independent growth assay; assay type: cell-based, human; details: GNF-7 0.1 or 0.5 µM, SIJ1263 0.01 or 0.05 µM, 3 weeks
Summary of the method: as §2

HUH7 cells [6] = assay: Scratch wound healing migration assay; assay type: cell-based, human; details: GNF-7 0.01 or 0.05 μM, SIJ1263 0.002 or 0.005 μM, PD173074 0.1 μM, 36 h
HEP3B cells [7] = assay: Scratch wound healing migration assay; assay type: cell-based, human; details: GNF-7 0.01 or 0.05 μM, SIJ1263 0.002 or 0.005 μM, PD173074 0.1 μM
HUH7 cells [8] = assay: Invasion assay; assay type: cell-based, human; details: low concentrations
Summary of the method: (§3)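 Cells (HUH7 in RPMI1640, HEP3B in DMEM) were serum-starved for 12 h. They were then seeded at 5.0 × 10^4 cells per chamber into 8 μm ECMatrix-coated transwell chambers (QCM collagen invasion kit). Test compound was added and chambers were incubated at 37 °C under 5% CO2. Invaded cells were stained with 0.005% crystal violet in PBS.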

HEP3B cells [9] = assay: Invasion assay; assay type: cell-based, human; details: low concentrations
Summary of the method: as §3

[10] = system: phosphorylation of FGFR and downstream molecules (PLCγ, FRS2α, AKT, ERK1/2) in HUH7 cells; assay: Western blot of FGFR signaling; assay type: cell-based, human; details: dose-dependent
Summary of the method: (§4)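 After SDS-PAGE, proteins were transferred to nitrocellulose and blocked in 5% milk in TBS-T. Rabbit antibodies (FGFR4, pFGFR, pERK, pFRS2α, pPLCγ, β-actin) were applied overnight at 4 °C, then secondary for 1 h. Detection was by ECL with densitometry.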

[11] = system: phosphorylation of FGFR and downstream molecules (PLCγ, FRS2α, AKT, ERK1/2) in HEP3B cells; assay: Western blot of FGFR signaling; assay type: cell-based, human; details: dose-dependent
Summary of the method: as §4

HUH7 cells [12] = assay: Cell cycle analysis; assay type: cell-based, human; details: 18 h
Summary of the method: (§5)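 Cells seeded at 1 × 10^5 on 60 mm plates and exposed to test compound for 18 h. They were then fixed in 70% ethanol and resuspended in PBS containing 50 μg/mL propidium iodide. DNA content was measured by flow cytometry to give the cell cycle phase distribution.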

HEP3B cells [13] = assay: Cell cycle analysis; assay type: cell-based, human; details: 18 h
Summary of the method: as §5

SK-HEP1 cells [14] = assay: Cell cycle analysis; assay type: cell-based; details: 18 h
HUH7 cells [15] = assay: Apoptosis assay; assay type: cell-based, human; details: 24 h
Summary of the method: (§6)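 Cells (1 × 10^5) were treated with test compound for 24 h, then harvested and stained with Alexa Fluor 488 annexin V and propidium iodide per kit instructions, and analysed by flow cytometry. Culture: HEP3B and SK-HEP1 in DMEM, HUH7 in RPMI1640, each with 10% FBS and antibiotic-antimycotic, at 37 °C under 5% CO2.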

HEP3B cells [16] = assay: Apoptosis assay; assay type: cell-based, human; details: 24 h
Summary of the method: as §6

SK-HEP1 cells [17] = assay: Apoptosis assay; assay type: cell-based; details: 24 h
Summary of the method: as §6

Chain of FGFR4 WT (P22455 22-802): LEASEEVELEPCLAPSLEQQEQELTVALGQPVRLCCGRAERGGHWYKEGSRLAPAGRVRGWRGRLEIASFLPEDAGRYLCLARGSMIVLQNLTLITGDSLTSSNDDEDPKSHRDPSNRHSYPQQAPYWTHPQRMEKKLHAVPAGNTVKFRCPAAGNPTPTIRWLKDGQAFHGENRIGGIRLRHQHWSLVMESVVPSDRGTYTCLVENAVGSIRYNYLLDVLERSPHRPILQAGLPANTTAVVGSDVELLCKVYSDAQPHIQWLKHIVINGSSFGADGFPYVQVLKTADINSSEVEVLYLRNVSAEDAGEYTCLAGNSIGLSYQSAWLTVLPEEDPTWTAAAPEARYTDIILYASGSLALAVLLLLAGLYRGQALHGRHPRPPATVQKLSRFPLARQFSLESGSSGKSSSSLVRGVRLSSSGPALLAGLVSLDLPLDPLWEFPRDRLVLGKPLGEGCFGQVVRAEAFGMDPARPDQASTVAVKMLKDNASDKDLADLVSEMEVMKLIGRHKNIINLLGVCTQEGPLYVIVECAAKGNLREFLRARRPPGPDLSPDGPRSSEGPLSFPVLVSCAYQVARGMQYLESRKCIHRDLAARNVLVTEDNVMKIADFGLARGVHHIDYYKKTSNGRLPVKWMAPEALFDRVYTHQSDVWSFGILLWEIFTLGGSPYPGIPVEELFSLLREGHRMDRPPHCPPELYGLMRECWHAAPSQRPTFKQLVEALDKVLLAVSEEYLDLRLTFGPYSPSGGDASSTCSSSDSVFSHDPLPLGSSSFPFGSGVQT
Chain of FGFR2 WT (P21802 22-821): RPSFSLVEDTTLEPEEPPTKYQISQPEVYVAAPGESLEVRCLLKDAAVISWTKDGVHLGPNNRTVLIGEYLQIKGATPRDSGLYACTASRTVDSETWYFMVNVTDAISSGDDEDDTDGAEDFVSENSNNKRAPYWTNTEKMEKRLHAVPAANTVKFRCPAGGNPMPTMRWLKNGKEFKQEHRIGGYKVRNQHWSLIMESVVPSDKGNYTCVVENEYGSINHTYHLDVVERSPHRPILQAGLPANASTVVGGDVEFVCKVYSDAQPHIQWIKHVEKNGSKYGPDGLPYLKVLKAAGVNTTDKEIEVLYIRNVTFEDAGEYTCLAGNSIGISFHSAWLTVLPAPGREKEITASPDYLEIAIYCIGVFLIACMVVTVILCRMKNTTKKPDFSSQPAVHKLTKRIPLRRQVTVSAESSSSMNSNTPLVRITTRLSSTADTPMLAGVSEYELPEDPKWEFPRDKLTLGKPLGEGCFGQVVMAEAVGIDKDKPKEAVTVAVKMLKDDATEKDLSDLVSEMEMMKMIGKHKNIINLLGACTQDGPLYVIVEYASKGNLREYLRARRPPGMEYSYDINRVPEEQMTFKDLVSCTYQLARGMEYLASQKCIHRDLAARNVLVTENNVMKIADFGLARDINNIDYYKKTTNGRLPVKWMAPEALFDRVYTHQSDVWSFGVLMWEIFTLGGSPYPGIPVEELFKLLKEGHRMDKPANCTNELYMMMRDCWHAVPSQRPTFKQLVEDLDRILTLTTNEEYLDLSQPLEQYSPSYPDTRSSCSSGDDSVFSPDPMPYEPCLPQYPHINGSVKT
Chain of FGFR2 N549H (P21802 22-821 N549H): as the sequence (P21802 22-821) above, with N528H counted along it
Chain of FGFR1 WT (P11362 22-822): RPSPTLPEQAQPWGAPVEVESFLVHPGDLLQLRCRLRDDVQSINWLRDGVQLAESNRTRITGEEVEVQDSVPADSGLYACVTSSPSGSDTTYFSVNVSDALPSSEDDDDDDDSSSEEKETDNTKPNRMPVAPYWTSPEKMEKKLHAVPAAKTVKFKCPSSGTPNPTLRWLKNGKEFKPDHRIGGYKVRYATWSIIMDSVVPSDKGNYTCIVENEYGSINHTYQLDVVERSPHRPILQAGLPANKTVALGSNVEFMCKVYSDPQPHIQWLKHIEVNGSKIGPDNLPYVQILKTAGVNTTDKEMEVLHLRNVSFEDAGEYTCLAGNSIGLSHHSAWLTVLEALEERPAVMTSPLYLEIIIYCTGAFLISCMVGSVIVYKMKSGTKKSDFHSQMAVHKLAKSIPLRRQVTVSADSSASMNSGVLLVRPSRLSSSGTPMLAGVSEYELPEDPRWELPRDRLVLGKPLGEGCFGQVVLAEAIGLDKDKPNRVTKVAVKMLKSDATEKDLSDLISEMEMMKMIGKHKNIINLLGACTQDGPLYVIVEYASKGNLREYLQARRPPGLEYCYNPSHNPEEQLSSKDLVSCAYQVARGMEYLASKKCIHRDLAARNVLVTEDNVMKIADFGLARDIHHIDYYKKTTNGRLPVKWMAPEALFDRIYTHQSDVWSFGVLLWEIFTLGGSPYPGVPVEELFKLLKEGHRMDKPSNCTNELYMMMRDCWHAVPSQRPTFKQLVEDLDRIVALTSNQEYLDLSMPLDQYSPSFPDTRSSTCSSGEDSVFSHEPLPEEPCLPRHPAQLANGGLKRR
Chain of FGFR1 V561M (P11362 22-822 V561M): as the sequence (P11362 22-822) above, with V540M counted along it

IC50 (FGFR1 WT): 0.011 µM | IC50 (FGFR1 V561M): 7.54 µM | IC50 (FGFR2 WT): 0.02 µM | IC50 (FGFR2 N549H): 0.007 µM | IC50 (FGFR4 WT; FGFR4 WT, radiometric, ATP 10 µM): 0.004 µM | IC50 (FGFR4 WT; read-out: IC50 against FGFR4, wtFGFR4): 0.00417 µM | GI50 (HEP3B cells [1]; HEP3B, FGFR4 overexpression, HCC): 0.373 ± 0.15 µM | GI50 (HUH7 cells [2]; HUH7, FGFR4 overexpression, HCC, 72 h): 0.06 ± 0.01 µM | GI50 (HEPG2 cells; 72 h): 0.366 ± 0.07 µM | GI50 (MDA-MB-453 cells; MDA-MB-453, FGFR4 overexpression, breast cancer, 72 h): 0.443 ± 0.07 µM
Structure (SMILES): Cc1ccc(Nc2ncc3c(n2)N(C)C(=O)N(c2cc(NC(=O)c4cccc(C(F)(F)F)c4)ccc2C)C3)cn1 [GNF-7]
GI50 (AN3-CA cells; FGFR2 N549K/K310R, endometrium): 0.017 µM | GI50 (KMS-11 cells; KMS-11, FGFR3 Y373C, myeloma, 72 h): 0.015 µM | GI50 (J82 cells; J82, FGFR3 K652E, urinary bladder, 72 h): 0.05 ± 0.01 µM | block of colony formation (SK-HEP1 cells [3]): 11% | suppression of colony-formation (HUH7 cells [4]): almost completely | suppression of colony-formation (HEP3B cells [5]): almost completely | wound healing (migration) (HUH7 cells [6]): substantially reduced | wound healing (migration) (HEP3B cells [7]): substantially reduced | effect on invasion (HUH7 cells [8]): remarkably attenuate invasion | effect on invasion (HEP3B cells [9]): remarkably attenuate invasion | phosphorylation of FGFR and downstream signaling molecules [10]: inhibiting significantly phosphorylation | phosphorylation of FGFR and downstream signaling molecules [11]: inhibiting significantly phosphorylation | cell cycle distribution (HUH7 cells [12]): induce G0/G1 phase cell cycle arrest with decrease in the S phase | cell cycle distribution (HEP3B cells [13]): induce G0/G1 phase cell cycle arrest with decrease in the S phase | induction of G0/G1 phase cell cycle arrest (SK-HEP1 cells [14]): little effects | apoptosis induction (HUH7 cells [15]): inducing apoptosis | apoptosis induction (HEP3B cells [16]): inducing apoptosis | apoptosis induction (SK-HEP1 cells [17]): little effects

IC50 (FGFR4 WT): 0.097 µM | GI50 (HEP3B cells [1]; Homo sapiens, Hep3B): 2.5 ± 0.49 µM | GI50 (HUH7 cells [2]; Homo sapiens, Huh-7, 72 h): 0.598 ± 0.24 µM | GI50 (HEPG2 cells; 72 h): 13.4 ± 3.6 µM | GI50 (HEPG2 cells; Homo sapiens, HepG2, 72 h): > 10 µM | GI50 (MDA-MB-453 cells; Homo sapiens, MDA-MB-453, 72 h): > 10 µM
Structure (SMILES): CCN(CC)CCCCNc1ncc2cc(-c3cc(OC)cc(OC)c3)c(NC(=O)NC(C)(C)C)nc2n1 [PD173074]
GI50 (AN3-CA cells; Homo sapiens): 0.973 ± 2.55 µM | GI50 (KMS-11 cells; Homo sapiens, KMS-11, 72 h): 0.064 ± 0.02 µM | GI50 (J82 cells; Homo sapiens, J82, 72 h): 0.975 ± 0.45 µM | wound healing (migration) (HUH7 cells [6]): moderately reduced the wound healing | wound healing (migration) (HEP3B cells [7]): moderately reduced the wound healing | effect on invasion (HUH7 cells [8]): little effect on invasion capability | effect on invasion (HEP3B cells [9]): little effect on invasion capability

GI50 (HEP3B cells [1]; Homo sapiens, Hep3B): 1.37 ± 0.14 µM | GI50 (HUH7 cells [2]; Homo sapiens, Huh-7, 72 h): 0.157 ± 0.12 µM | GI50 (HEPG2 cells; Homo sapiens, HepG2, 72 h): 5.37 ± 1.1 µM | GI50 (MDA-MB-453 cells; Homo sapiens, MDA-MB-453, 72 h): 2.64 ± 0.28 µM
Structure (SMILES): CCN1CCN(c2ccc(Nc3cc(N(C)C(=O)Nc4c(Cl)c(OC)cc(OC)c4Cl)ncn3)cc2)CC1 [BGJ398, 3-(2,6-dichloro-3,5-dimethoxy-phenyl)-1-{6-[4-(4-ethyl-piperazin-1-yl)-phenylamino]-pyrimidin-4-yl}-1-methyl-urea]
GI50 (AN3-CA cells; Homo sapiens): 0.057 ± 0.01 µM | GI50 (KMS-11 cells; Homo sapiens, KMS-11, 72 h): 0.143 ± 0.1 µM | GI50 (J82 cells; Homo sapiens, J82, 72 h): 2.84 ± 1.57 µM

GI50 (HEP3B cells [1]; Homo sapiens, Hep3B): 4.22 ± 1.03 µM | GI50 (HUH7 cells [2]; Homo sapiens, Huh-7, 72 h): 0.715 ± 0.1 µM | GI50 (MDA-MB-453 cells; Homo sapiens, MDA-MB-453, 72 h): 2.15 ± 0.38 µM
Structure (SMILES): C=CC(=O)Nc1cccc(C)c1Nc1ncc2cc(-c3c(Cl)c(OC)cc(OC)c3Cl)ccc2n1 [BLU9931]
GI50 (AN3-CA cells; Homo sapiens): 9.2 ± 0.45 µM | GI50 (KMS-11 cells; Homo sapiens, KMS-11, 72 h): 0.541 ± 0.01 µM | GI50 (J82 cells; Homo sapiens, J82, 72 h): 5.87 ± 0.58 µM

GI50 (HEP3B cells [1]; Homo sapiens, Hep3B): 5.42 ± 1.12 µM | GI50 (HUH7 cells [2]; Homo sapiens, Huh-7, 72 h): 9.59 ± 2.06 µM | GI50 (HEPG2 cells; Homo sapiens, HepG2, 72 h): 8.56 ± 1.45 µM
Structure (SMILES): CNC(=O)c1cc(Oc2ccc(NC(=O)Nc3ccc(Cl)c(C(F)(F)F)c3)cc2)ccn1 [sorafenib]
